Experimental data reported in ChEMBL document CHEMBL3868612, “Discovery of a potent and selective ROMK inhibitor with improved pharmacokinetic properties based on an octahydropyrazino[2,1-c][1,4]oxazine scaffold” (Bioorg Med Chem Lett, 2016).

How the values were obtained:
[1] = Half life in po dosed human; assay type: ADME, organism-based; conditions: in vivo
[2] = Half life in Sprague-Dawley rat at 0.5 mg/kg, iv or 1 mg/kg, po; assay type: ADME, organism-based; conditions: in vivo
[3] = biological target: T1, ATP-sensitive inward rectifier potassium channel 1 (Homo sapiens, UniProt P48048); experiment: Inhibition of human ROMK expressed in CHO cells after 6 mins at -70 mV holding potential by electrophysiology method; assay type: cell-based
T1 sequence (P48048 whole entry): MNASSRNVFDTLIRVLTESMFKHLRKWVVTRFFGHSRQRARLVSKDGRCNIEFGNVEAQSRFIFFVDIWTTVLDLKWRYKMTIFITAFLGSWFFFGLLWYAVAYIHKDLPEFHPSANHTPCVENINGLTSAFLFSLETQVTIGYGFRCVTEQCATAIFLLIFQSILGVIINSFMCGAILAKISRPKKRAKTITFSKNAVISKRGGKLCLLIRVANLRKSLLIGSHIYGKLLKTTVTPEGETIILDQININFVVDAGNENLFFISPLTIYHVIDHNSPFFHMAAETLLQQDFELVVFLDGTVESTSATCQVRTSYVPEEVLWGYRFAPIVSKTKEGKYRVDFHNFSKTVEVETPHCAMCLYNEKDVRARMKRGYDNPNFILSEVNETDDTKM

[4] = Oral bioavailability in Sprague-Dawley rat at 1 mg/kg; assay type: ADME, organism-based; conditions: in vivo
[5] = biological target: T2, Voltage-gated inwardly rectifying potassium channel KCNH2 (Homo sapiens, UniProt Q12809); experiment: Inhibition of human ERG by electrophysiology method
T2 sequence (Q12809 whole entry): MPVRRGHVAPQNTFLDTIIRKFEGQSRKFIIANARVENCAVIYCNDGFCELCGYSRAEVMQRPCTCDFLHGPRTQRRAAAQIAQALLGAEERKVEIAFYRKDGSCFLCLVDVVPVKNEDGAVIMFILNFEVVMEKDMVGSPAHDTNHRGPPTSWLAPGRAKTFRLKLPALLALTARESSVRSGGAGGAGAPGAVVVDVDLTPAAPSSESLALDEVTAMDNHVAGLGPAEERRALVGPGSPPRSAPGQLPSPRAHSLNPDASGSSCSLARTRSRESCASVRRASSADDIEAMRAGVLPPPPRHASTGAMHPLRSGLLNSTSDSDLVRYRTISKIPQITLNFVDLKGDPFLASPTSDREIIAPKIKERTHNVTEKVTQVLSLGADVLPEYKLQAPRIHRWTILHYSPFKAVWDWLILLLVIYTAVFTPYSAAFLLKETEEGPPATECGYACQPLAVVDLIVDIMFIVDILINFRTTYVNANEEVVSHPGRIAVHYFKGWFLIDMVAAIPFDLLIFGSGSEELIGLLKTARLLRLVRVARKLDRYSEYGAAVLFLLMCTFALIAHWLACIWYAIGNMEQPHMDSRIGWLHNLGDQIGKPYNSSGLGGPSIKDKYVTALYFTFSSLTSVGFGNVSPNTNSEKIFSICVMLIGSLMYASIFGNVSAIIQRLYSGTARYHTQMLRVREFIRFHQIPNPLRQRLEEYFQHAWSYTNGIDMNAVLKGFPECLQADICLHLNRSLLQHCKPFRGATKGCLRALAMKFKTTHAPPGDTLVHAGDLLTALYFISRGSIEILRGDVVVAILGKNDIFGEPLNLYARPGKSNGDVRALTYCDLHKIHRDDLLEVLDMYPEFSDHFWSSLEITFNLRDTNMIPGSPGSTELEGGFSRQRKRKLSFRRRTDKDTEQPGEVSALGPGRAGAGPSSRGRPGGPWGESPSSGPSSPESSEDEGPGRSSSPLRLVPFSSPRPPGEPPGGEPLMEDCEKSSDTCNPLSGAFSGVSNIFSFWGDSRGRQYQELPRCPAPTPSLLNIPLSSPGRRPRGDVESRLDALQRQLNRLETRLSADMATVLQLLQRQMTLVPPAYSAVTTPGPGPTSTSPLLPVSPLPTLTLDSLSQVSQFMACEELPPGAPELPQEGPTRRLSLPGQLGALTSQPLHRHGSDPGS

[6] = Dose normalized AUC in Sprague-Dawley rat at 1 mg/kg, po; assay type: ADME, organism-based; conditions: in vivo
[7] = system: CHO; experiment: Selectivity ratio of IC50 for displacement of 35S-MK499 from human ERG to IC50 for human ROMK expressed in CHO cells; assay type: cell-based
[8] = biological target: T2, Voltage-gated inwardly rectifying potassium channel KCNH2; experiment: Displacement of 35S-MK499 from human ERG expressed in HEK293 cell membranes
Procedure, shortened: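 Membranes were prepared from HEK-293 cells stably expressing hERG. Binding was measured as displacement of 35S-MK499.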

[9] = Dose normalized AUC in Sprague-Dawley rat at 2 mg/kg, po; assay type: ADME, organism-based; conditions: in vivo
[10] = Oral bioavailability in Sprague-Dawley rat at 2 mg/kg; assay type: ADME, organism-based; conditions: in vivo
[11] = Half life in Sprague-Dawley rat at 1 mg/kg, iv or 2 mg/kg, po; assay type: ADME, organism-based; conditions: in vivo

Row | Compound | half-life [2] [min] | IC50 [3] [nM] | bioavailability [4] [%] | IC50 [5] [nM] | AUC/dose [6] [µM·kg·h/mg] | other results
1 | Cc1cccc(Nc2ccncc2S(=O)(=O)NC(=O)NC(C)C)c1 [TORSEMIDE] | – | – | – | – | – | half-life [1]: 180 min
2 | Cc1c([C@@H]2CN3CCN(C(=O)Cc4cnc(-n5cnnn5)cn4)C[C@H]3CO2)ccc(F)c1C#N | 84 | 33 | 100 | 10000 | 4.64 | –
3 | Cc1c([C@H]2CN3CCN(C(=O)Cc4ccc(-n5cnnn5)cn4)C[C@H]3CO2)ccc(F)c1C#N | 57.6 | 70 | 68 | 19900 | – | –
4 | Cc1c([C@H]2CN3CCN(C(=O)Cc4ccc(-n5cnnn5)nc4)C[C@@H]3CO2)ccc2c1COC2=O | – | 105 | – | – | – | Ratio IC50 [7]: 508; IC50 [8]: 53400 nM
5 | O=C1OCCc2cc([C@H]3CN4CCN(C(=O)Cc5ccc(-n6cnnn6)nc5)C[C@@H]4CO3)ccc21 | 45 | 165 | 98 | – | 2.25 | –
6 | Cc1c(C#N)cccc1[C@@H]1CN2CCN(C(=O)Cc3ccc(-n4cnnn4)nc3)C[C@@H]2CO1 | 98.4 | 27 | 67 | 14800 | 2 | –
7 | Cc1c([C@@H]2CN3CCN(C(=O)Cc4ccc(-n5cnnn5)nc4)C[C@H]3CS2)ccc2c1COC2=O | – | 100 | – | – | – | Ratio IC50 [7]: 89; IC50 [8]: 8900 nM
8 | Cc1c([C@H]2CN3CCN(C(=O)Cc4ccc(-n5cnnn5)nc4)C[C@H]3CO2)ccc2c1COC2=O | 40.2 | 88 | 46 | 56500 | 0.32 | Ratio IC50 [7]: 305; IC50 [8]: 26800 nM
9 | Cc1c([C@@H]2CN3CCN(C(=O)Cc4ccc(-n5cnnn5)nc4)C[C@H]3CO2)ccc(F)c1C#N | 63 | 36 | 57 | 10000 | 1 | –
10 | Cc1c([C@@H]2CN3CCN(C(=O)Cc4ccc(-n5cnnn5)nc4)C[C@@H]3CO2)ccc2c1COC2=O | 48 | 86 | 100 | 74900 | 2.02 | Ratio IC50 [7]: 690; IC50 [8]: 59400 nM
11 | Cc1c([C@H]2CN3CCN(C(=O)Cc4ccc(-n5cnnn5)nn4)C[C@H]3CO2)ccc(F)c1C#N | – | 86 | – | – | – | –
12 | O=C1OCCc2cc([C@@H]3CN4CCN(C(=O)Cc5cnc(-n6cnnn6)nc5)C[C@H]4CO3)ccc21 | 29.4 | 260 | 12 | > 90000 | 0.18 | –
13 | Cc1c([C@@H]2CN3CCN(C(=O)Cc4cnc(-n5cnnn5)nc4)C[C@H]3CO2)ccc(F)c1C#N | – | 18 | – | – | – | –
14 | Cc1c([C@H]2CN3CCN(C(=O)Cc4cnc(-n5cnnn5)cn4)C[C@H]3CO2)ccc(F)c1C#N | – | 107 | – | 12300 | – | –
15 | Cc1c([C@@H]2CN3CCN(C(=O)Cc4ccc(-n5cnnn5)nc4)C[C@@H]3CO2)ccc(F)c1C#N | – | 60 | – | > 10000 | – | –
16 | Cc1c([C@H]2CN3CCN(C(=O)Cc4ccc(-n5cnnn5)nc4)C[C@@H]3CN2)ccc2c1COC2=O | – | 140 | – | – | – | Ratio IC50 [7]: 157; IC50 [8]: 22000 nM
17 | O=C1OCCc2cc([C@@H]3CN4CCN(C(=O)Cc5ccc(-n6cnnn6)cc5)C[C@H]4CO3)ccc21 | – | – | – | > 30000 | – | –
18 | O=C(Cc1ccc(-n2cnnn2)nc1)N1CCN2C[C@@H](c3ccc4nonc4c3)OC[C@@H]2C1 | – | 45 | – | – | – | –
19 | O=C1OCCc2cc([C@H]3CN4CCN(C(=O)Cc5ccc(-n6cnnn6)nc5)C[C@H]4CO3)ccc21 | – | 205 | – | – | – | –
20 | O=C(Cc1ccc(-n2cnnn2)nc1)N1CCN2C[C@H](c3ccc4nonc4c3)OC[C@@H]2C1 | – | 104 | – | – | – | –
21 | Cc1c([C@@H]2CN3CCN(C(=O)Cc4ccc(-n5cnnn5)nc4)C[C@H]3CO2)ccc2c1COC2=O | 60 | 65 | 82 | 19700 | 2.05 | Ratio IC50 [7]: 325; IC50 [8]: 21100 nM
22 | Cc1c([C@@H]2CN3CCN(C(=O)Cc4ccc(-n5cnnn5)nc4)C[C@H]3CO2)ccc2nonc12 | – | 72 | – | > 10000 | – | –
23 | Cc1c(C#N)cccc1[C@@H]1CN2CCN(C(=O)Cc3ccc(-n4cnnn4)nc3)C[C@H]2CO1 | – | 50 | – | – | – | –
24 | Cc1c([C@H]2CN3CCN(C(=O)Cc4ccc(-n5cnnn5)nc4)C[C@H]3CO2)ccc(F)c1C#N | 87.6 | 41 | 69 | 12500 | 1.8 | –
25 | Cc1c([C@H]2CN3CCN(C(=O)Cc4cnc(-n5cnnn5)nc4)C[C@H]3CO2)ccc(F)c1C#N | – | 39 | – | – | – | AUC/dose [9]: 1.01 µM·kg·h/mg; bioavailability [10]: 54%; half-life [11]: 81.6 min
26 | O=C1OCCc2cc([C@@H]3CN4CCN(C(=O)Cc5ccc(-n6cnnn6)nc5)C[C@H]4CO3)ccc21 | 51 | 57 | 65 | – | 1.4 | –
27 | Cc1c(C#N)cccc1[C@H]1CN2CCN(C(=O)Cc3ccc(-n4cnnn4)nc3)C[C@H]2CO1 | – | 112 | – | 17600 | – | –
28 | Cc1c([C@H]2CN3CCN(C(=O)Cc4ccc(-n5cnnn5)nc4)C[C@H]3CO2)ccc2nonc12 | 58.2 | 83 | 100 | 10000 | 1.8 | –
